From ChEMBL document CHEMBL3352559, “Synthesis and pharmacological investigation of aralkyl diamine derivatives as potential triple reuptake inhibitors” (Eur J Med Chem, 2014)

Columns and labels:
[1] = target: C-X-C chemokine receptor type 2 (Homo sapiens) (UniProt P25025); assay: Displacement of [125I]IL-8 from CXCR2 receptor (unknown origin) at 10 uM relative to control
Outline: (§1)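 Outsourced CNS panel of 55 receptor binding assays run by Cerep. Compound tested at 10 μM, the default primary-binding concentration, with inhibition expressed relative to control. Inhibition above 50% taken as a significant effect.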

[2] = target: Melatonin receptor type 1A (Homo sapiens) (UniProt P48039); assay: Displacement of 2-[125I]iodomelatonin from human melatonin MT1 receptor at 10 uM relative to control; outline: as §1
[3] = target: 5-hydroxytryptamine receptor 3A (Homo sapiens) (UniProt P46098); assay: Inhibition of human 5HT3 at 10 uM by […] binding assay relative to control
Outline: (§2)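 Outsourced CNS receptor panel (55 binding assays); compound tested at 10 μM in primary radioligand binding; specific binding inhibition expressed relative to control, with >50% inhibition taken as a significant effect.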

[4] = target: Muscarinic acetylcholine receptor M2 (Homo sapiens) (UniProt P08172); assay: Displacement of [3H]AF-DX 384 from human muscarinic M2 receptor at 10 uM relative to control; outline: as §1
[5] = Acute toxicity in KM mouse assessed as survival at 300 mg/kg, po up to 14 days (reference value: 100%); format: organism-based; parameters: dose 300 mg/kg, route oral; conditions: in vivo
[6] = system: Salmonella typhimurium; assay: Mutagenic activity in Salmonella typhimurium TA98 assessed as number of reversion mutation at 300 ug/plate; format: toxicity, organism-based; conditions: salmonella enterica subsp. enterica serovar typhimurium
Outline: (§3)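 Ames reversion test in Salmonella typhimurium TA98 and TA100, with and without rat liver S9 metabolic activation. Compound was dissolved in DMSO and added at 3–5000 μg/plate. Each dose, vehicle and positive control was plated in triplicate, and revertant colonies were counted.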

[7] = target: Delta-type opioid receptor (Homo sapiens) (UniProt P41143); assay: Displacement of [3H] DADLE from human delta opioid receptor at 10 uM relative to control; outline: as §1
[8] = Acute toxicity in KM mouse assessed as survival at 600 mg/kg, po up to 14 days (reference value: 100%); format: organism-based; parameters: dose 600 mg/kg, route oral; conditions: in vivo
[9] = target: Cholecystokinin receptor type A (Homo sapiens) (UniProt P32238); assay: Displacement of [125I]CCK-8s from human CCKA at 10 uM relative to control; outline: as §1
[10] = Mean residence time in Sprague-Dawley rat at 0.5 mg/kg, iv; format: ADME, organism-based; parameters: dose 0.5 mg/kg, route intravenous; conditions: in vivo
Outline: (§4)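 Male SD rats, fasted overnight until 6 h post-dose; single 0.5 mg/kg femoral-vein injection; blood drawn into heparin at 5, 15, 30 min, 1, 2 and 4 h; plasma stored at -40 °C; drug levels by LC/MS/MS; noncompartmental parameters.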

[11] = system: Salmonella typhimurium; assay: Mutagenic activity in Salmonella typhimurium TA98 assessed as number of reversion mutation at 5000 ug/plate; format: toxicity, organism-based; conditions: salmonella enterica subsp. enterica serovar typhimurium; outline: as §3
[12] = Ratio of drug level in Sprague-Dawley rat brain to plasma at 0.5 mg/kg iv after 0.25 hrs; format: ADME, organism-based; parameters: dose 0.5 mg/kg, route intravenous; conditions: read-out: BPR
[13] = system: Salmonella typhimurium; assay: Mutagenic activity in Salmonella typhimurium TA98 assessed as number of reversion mutation at 10 ug/plate; format: toxicity, organism-based; conditions: salmonella enterica subsp. enterica serovar typhimurium; outline: as §3
[14] = system: Rattus norvegicus; assay: Antidepressant activity in rat assessed as reduction in immobility time at 5 mg/kg, po by forced swimming test relative to control; format: functional
Outline: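 Male rats dosed orally at 5, 10 or 20 mg/kg alongside vehicle and venlafaxine 30 mg/kg PO groups. 1 h post-dose, each rat placed in a glass cylinder (40 cm × 18 cm) holding 15 cm of 25 ± 1 °C water. Immobility time recorded over a 6 min trial; significant main effects followed by post hoc Fisher's test.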

[15] = Ratio of drug level in Sprague-Dawley rat brain to plasma at 0.5 mg/kg iv after 1 hrs; format: ADME, organism-based; parameters: dose 0.5 mg/kg, route intravenous; conditions: read-out: BPR
[16] = target: Neuromedin-K receptor (Homo sapiens) (UniProt P29371); assay: Displacement of [3H]-SR142801 from human NK3 receptor at 10 uM relative to control; outline: as §1
[17] = species: Homo sapiens; assay: Inhibition of GABA-gated chloride channel (unknown origin) at 10 uM by [35S]TBPS binding assay relative to control; outline: as §2
[18] = system: Salmonella typhimurium; assay: Mutagenic activity in Salmonella typhimurium TA98 assessed as number of reversion mutation at 3 ug/plate; format: toxicity, organism-based; conditions: salmonella enterica subsp. enterica serovar typhimurium; outline: as §3
[19] = Acute toxicity in KM mouse assessed as survival at 450 mg/kg, po up to 14 days (reference value: 100%); format: organism-based; parameters: dose 450 mg/kg, route oral; conditions: in vivo
[20] = target: 5-hydroxytryptamine receptor 5A (Homo sapiens) (UniProt P47898); assay: Displacement of [3H]LSD from human 5-HT5A receptor at 10 uM relative to control; outline: as §1
[21] = Drug uptake in Sprague-Dawley rat plasma at 0.5 mg/kg iv after 0.25 hrs; format: ADME, organism-based; parameters: dose 0.5 mg/kg, route intravenous; outline: as §4
[22] = system: Salmonella typhimurium; assay: Mutagenic activity in Salmonella typhimurium TA98 assessed as number of reversion mutation at 30 ug/plate; format: toxicity, organism-based; conditions: salmonella enterica subsp. enterica serovar typhimurium; outline: as §3
[23] = target: Type-1 angiotensin II receptor (Homo sapiens) (UniProt P30556); assay: Displacement of [125I][Sar1,Ile8]-ATII from human angiotensin AT1 receptor at 10 uM relative to control; outline: as §1
[24] = Elimination half life in Sprague-Dawley rat at 2 mg/kg, po; format: ADME, organism-based; parameters: dose 2 mg/kg, route oral; conditions: in vivo, read-out: beta t1/2 (converted)
[25] = system: Salmonella typhimurium; assay: Mutagenic activity in Salmonella typhimurium TA100 assessed as number of reversion mutation at 5000 ug/plate; format: toxicity, organism-based; conditions: salmonella enterica subsp. enterica serovar typhimurium; outline: as §3
[26] = target: C-C chemokine receptor type 1 (Homo sapiens) (UniProt P32246); assay: Displacement of [125I]MIP-1alpha from human CCR1 receptor at 10 uM relative to control; outline: as §1
[27] = target: Nociceptin receptor (Homo sapiens) (UniProt P41146); assay: Displacement of [3H] nociceptin from human ORL1 receptor at 10 uM relative to control; outline: as §1
[28] = target: Muscarinic acetylcholine receptor M1 (Homo sapiens) (UniProt P11229); assay: Displacement of [3H]pirenzepine from human muscarinic M1 receptor at 10 uM relative to control; outline: as §2
[29] = Apparent oral clearance in Sprague-Dawley rat at 2 mg/kg, po; format: ADME, organism-based; parameters: dose 2 mg/kg, route oral; conditions: in vivo
Outline: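 Male SD rats, fasted overnight until 6 h post-dose. PO group received single 2 mg/kg with heparinized blood sampled at 5, 15, 30 min, 1, 2, 4, 8, 24 h. IV group received single 0.5 mg/kg via femoral vein with sampling at 5, 15, 30 min, 1, 2, 4 h. Plasma stored at -40 °C, quantified by LC/MS/MS; 24 rats per group.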

[30] = target: Vasoactive intestinal polypeptide receptor 1 (Homo sapiens) (UniProt P32241); assay: Displacement of [125I]VIP from human VPAC1 receptor at 10 uM relative to control; outline: as §1
[31] = Drug uptake in Sprague-Dawley rat plasma at 0.5 mg/kg iv after 0.08 hrs; format: ADME, organism-based; parameters: dose 0.5 mg/kg, route intravenous; outline: as §4
[32] = Elimination half life in Sprague-Dawley rat at 0.5 mg/kg, iv; format: ADME, organism-based; parameters: dose 0.5 mg/kg, route intravenous; conditions: in vivo, read-out: beta t1/2 (converted); outline: as §4
[33] = target: Sodium-dependent noradrenaline transporter (Homo sapiens, UniProt P23975); assay: Inhibition of [3H]-NE uptake in human norepinephrine transporter expressed in HEK293 cells by scintillation counting; format: cell-based
[34] = target: 5-hydroxytryptamine receptor 2B (Homo sapiens) (UniProt P41595); assay: Displacement of [125I] (+/-)DOI from human 5-HT2B receptor at 10 uM relative to control; outline: as §1
5-hydroxytryptamine receptor 2B (Homo sapiens), sequence (P41595 whole entry): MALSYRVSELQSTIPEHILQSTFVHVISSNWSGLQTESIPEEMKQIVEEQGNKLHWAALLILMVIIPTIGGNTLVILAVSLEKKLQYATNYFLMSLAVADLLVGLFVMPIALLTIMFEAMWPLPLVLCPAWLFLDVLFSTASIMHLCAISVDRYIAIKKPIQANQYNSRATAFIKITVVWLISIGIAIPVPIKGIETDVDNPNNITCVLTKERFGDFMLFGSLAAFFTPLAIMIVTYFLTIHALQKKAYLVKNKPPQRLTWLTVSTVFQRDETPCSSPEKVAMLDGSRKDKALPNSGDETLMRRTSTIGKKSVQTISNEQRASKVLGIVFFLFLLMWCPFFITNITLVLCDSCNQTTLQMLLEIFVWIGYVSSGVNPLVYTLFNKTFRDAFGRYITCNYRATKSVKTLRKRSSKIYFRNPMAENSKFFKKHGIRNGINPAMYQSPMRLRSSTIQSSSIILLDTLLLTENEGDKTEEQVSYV

C-C chemokine receptor type 1 (Homo sapiens), sequence (P32246 whole entry): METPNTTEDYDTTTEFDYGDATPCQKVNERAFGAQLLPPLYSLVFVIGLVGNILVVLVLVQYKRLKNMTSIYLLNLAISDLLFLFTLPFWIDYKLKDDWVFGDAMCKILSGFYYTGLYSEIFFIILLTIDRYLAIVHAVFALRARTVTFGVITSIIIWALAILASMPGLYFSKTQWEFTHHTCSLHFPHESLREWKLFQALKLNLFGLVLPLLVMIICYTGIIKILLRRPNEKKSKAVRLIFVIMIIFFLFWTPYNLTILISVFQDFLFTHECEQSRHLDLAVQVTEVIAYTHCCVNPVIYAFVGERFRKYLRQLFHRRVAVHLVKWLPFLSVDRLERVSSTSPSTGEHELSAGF
5-hydroxytryptamine receptor 3A (Homo sapiens), sequence (P46098 whole entry): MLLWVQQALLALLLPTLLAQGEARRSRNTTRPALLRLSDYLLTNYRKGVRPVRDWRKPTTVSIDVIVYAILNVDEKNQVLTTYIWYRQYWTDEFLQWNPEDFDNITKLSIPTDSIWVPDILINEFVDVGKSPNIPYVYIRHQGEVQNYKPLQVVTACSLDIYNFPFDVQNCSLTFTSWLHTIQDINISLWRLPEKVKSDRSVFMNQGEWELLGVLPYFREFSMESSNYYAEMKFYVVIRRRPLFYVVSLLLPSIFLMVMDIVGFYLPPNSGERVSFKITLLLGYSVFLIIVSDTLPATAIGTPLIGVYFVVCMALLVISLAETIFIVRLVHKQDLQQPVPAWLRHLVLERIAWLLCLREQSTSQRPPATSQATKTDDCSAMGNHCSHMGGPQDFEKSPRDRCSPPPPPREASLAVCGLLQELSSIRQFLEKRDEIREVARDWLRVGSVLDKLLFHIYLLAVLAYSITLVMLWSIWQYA
Type-1 angiotensin II receptor (Homo sapiens), sequence (P30556 whole entry): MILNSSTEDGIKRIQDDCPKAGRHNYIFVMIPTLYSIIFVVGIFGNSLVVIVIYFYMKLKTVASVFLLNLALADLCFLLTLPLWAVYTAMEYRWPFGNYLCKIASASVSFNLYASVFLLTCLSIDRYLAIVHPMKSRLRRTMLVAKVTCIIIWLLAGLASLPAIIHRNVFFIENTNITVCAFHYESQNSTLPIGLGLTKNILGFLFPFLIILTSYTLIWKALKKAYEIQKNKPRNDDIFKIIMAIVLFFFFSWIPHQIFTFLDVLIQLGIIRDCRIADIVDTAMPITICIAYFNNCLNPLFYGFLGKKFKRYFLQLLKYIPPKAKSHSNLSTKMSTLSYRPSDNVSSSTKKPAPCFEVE
5-hydroxytryptamine receptor 5A (Homo sapiens), sequence (P47898 whole entry): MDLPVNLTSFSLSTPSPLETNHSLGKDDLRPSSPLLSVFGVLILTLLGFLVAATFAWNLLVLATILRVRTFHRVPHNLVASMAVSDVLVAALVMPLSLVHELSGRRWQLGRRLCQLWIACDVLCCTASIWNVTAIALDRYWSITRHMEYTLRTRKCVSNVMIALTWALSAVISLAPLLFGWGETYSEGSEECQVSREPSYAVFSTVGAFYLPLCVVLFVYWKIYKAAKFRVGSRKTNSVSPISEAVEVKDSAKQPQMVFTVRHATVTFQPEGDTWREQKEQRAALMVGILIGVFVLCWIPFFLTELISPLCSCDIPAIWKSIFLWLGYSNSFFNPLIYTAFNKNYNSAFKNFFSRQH
Nociceptin receptor (Homo sapiens), sequence (P41146 whole entry): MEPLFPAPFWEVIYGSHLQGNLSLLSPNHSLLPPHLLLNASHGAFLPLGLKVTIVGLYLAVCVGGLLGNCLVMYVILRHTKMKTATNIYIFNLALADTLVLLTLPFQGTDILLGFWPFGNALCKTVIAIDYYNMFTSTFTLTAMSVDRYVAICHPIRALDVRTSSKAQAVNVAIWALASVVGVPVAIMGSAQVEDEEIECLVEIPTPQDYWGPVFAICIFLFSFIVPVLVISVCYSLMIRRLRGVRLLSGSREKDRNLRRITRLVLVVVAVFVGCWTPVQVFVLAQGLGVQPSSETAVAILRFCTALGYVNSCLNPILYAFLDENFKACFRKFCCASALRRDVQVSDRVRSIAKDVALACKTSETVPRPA
Sodium-dependent noradrenaline transporter, sequence (P23975 whole entry): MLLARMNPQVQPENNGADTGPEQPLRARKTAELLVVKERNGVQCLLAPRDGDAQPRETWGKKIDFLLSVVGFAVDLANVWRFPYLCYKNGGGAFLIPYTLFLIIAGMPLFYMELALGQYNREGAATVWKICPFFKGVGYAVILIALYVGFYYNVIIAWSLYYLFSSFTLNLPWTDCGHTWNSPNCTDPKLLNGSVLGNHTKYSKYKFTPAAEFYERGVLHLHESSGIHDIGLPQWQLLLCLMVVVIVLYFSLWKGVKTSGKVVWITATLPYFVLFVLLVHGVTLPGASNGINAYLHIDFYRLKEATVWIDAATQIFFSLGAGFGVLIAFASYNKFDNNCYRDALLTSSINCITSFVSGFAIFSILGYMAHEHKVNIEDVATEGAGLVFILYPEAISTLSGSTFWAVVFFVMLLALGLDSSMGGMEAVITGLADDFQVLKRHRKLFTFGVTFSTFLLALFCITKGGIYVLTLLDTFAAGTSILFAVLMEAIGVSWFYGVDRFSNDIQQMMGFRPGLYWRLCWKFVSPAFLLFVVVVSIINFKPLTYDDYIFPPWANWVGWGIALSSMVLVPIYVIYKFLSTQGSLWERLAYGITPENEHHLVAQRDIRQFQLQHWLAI
C-X-C chemokine receptor type 2 (Homo sapiens), sequence (P25025 whole entry): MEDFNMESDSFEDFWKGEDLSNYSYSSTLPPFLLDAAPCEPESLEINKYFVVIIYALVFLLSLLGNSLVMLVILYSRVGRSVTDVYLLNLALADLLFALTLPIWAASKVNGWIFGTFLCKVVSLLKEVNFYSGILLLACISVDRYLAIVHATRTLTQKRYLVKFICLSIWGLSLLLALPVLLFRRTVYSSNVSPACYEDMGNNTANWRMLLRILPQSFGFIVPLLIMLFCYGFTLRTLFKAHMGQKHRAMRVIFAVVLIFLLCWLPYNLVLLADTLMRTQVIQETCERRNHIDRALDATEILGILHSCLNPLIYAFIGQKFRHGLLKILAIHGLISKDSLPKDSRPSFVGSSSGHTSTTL
Cholecystokinin receptor type A (Homo sapiens), sequence (P32238 whole entry): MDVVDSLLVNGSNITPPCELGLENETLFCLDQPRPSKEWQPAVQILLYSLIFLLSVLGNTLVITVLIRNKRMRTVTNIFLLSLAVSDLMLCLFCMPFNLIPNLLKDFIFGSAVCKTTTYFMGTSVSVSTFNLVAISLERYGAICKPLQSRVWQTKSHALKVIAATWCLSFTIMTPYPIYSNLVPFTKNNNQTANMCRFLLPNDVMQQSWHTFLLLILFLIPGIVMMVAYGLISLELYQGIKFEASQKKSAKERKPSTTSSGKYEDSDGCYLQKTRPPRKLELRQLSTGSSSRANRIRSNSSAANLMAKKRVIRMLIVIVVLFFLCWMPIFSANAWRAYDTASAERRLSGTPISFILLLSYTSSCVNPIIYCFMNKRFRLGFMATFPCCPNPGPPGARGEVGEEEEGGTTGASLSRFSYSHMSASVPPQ
Delta-type opioid receptor (Homo sapiens), sequence (P41143 whole entry): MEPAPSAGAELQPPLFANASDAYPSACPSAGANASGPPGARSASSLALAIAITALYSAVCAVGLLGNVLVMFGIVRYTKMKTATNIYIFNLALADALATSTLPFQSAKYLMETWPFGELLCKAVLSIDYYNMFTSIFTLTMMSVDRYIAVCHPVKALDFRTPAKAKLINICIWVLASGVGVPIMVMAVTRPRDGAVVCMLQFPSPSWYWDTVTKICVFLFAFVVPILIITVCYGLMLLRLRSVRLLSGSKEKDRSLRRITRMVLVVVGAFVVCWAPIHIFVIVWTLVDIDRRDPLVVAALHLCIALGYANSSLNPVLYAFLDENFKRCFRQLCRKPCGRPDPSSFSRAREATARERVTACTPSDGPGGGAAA
Muscarinic acetylcholine receptor M1 (Homo sapiens), sequence (P11229 whole entry): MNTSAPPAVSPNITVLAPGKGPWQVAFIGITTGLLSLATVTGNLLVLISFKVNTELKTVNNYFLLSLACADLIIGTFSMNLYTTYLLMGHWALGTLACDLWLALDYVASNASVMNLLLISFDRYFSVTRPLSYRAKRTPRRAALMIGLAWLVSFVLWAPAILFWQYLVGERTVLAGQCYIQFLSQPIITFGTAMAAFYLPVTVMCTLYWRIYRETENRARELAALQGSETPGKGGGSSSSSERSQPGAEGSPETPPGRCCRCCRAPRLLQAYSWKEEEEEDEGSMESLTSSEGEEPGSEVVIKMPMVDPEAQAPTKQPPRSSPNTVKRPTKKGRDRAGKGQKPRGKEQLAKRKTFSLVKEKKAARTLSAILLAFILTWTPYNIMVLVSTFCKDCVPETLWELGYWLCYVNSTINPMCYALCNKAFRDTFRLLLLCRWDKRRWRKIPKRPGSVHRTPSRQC

Structure (SMILES): CN(C)CCC(c1ccc(Cl)c(Cl)c1)N1CCOCC1 (centres undefined)
- inhibition [1]: 9.3%
- inhibition [2]: -7.1%
- inhibition [3]: -5.2%
- inhibition [4]: 17.7%
- survival at 336 h [5]: 100%
- Activity [6]: 30
- inhibition [7]: -1.1%
- survival at 336 h [8]: 80%
- inhibition [9]: 1%
- MRT [10]: 1.06 h
- Activity [11]: 12
- Kp at 0.25 h [12]: 22
- Activity [13]: 32
- inhibition in vivo at 5 mg/kg [14]: 31%
- Kp at 1 h [15]: 12.7
- inhibition [16]: -0.5%
- inhibition [17]: -2.3%
- Activity [18]: 33
- survival at 336 h [19]: 100%
- inhibition [20]: 1.4%
- concentration at 0.25 h [21]: 42 ng/mL
- Activity [22]: 36
- inhibition [23]: -9.5%
- half-life [24]: 270 min
- Activity [25]: 77
- inhibition [26]: 22.1%
- inhibition [27]: 0.9%
- inhibition [28]: 45.6%
- CL/F [29]: 417 mL/min/kg
- inhibition [30]: 2.2%
- concentration at 0.08 h [31]: 48.5 ng/mL
- half-life [32]: 60 min
- IC50 [33]: 478 nM
- inhibition [34]: 19.2%
